Bioassay records (PubChem)
RGS16-Gao HTS – modulators of RGS16 binding to Galphao, primary screen, biochemical, human proteins, multiplexed bead flow cytometry; Regulator of G-protein signaling 16 (Homo sapiens) + Guanine nucleotide-binding protein …; bead-based flow cytometry RGS16-Galphao binding, fluorescence; actives lie on both sides; binding response (% of control), % at 10 µM; hit rate 0.38% among 220,000; AID 1441, 2008;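 also: Galphao activated by GDP with aluminum fluoride before binding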
Target sequence (O15492 whole entry, looked up): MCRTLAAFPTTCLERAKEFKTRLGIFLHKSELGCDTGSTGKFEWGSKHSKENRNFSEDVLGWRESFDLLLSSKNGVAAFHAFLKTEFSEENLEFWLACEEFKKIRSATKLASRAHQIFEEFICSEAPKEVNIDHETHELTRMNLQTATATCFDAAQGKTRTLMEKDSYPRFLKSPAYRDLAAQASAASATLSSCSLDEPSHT
Target sequence (P09471 whole entry, looked up): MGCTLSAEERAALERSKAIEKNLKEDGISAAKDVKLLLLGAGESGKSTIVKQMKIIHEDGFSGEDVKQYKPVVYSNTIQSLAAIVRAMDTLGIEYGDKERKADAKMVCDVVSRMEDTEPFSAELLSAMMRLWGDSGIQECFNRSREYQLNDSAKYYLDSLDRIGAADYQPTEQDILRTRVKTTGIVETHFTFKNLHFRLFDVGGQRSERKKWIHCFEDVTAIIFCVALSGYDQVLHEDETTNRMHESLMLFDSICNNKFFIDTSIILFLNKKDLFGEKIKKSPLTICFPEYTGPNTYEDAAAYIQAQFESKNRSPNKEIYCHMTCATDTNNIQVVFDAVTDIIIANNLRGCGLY
ABCB1 inh – ABCB1 efflux pump inhibitors, primary screen, cell-based, multiplex, flow cytometry, ABCG2 counter-screen | AID 1326, 2008 | CCRF-Adr cells, JC-1 efflux | ATP-dependent translocase ABCB1 (Homo sapiens), P08183 | hit rate 0.067% among 190,000 | inhibition, % at 6.6 µM; in the data active = inhibition above about 40%;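 also: 0% = vehicle and 100% = reference inhibitor; higher value means more JC-1 retained so stronger ABCB1 efflux block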
ABCG2 block – ABCG2 efflux pump inhibitors, primary screen, multiplex with ABCB1, IgMXP3 cells, flow cytometry. Broad substrate specificity ATP-binding cassette transporter ABCG2 (Homo sapiens), Q9UNQ0. AID 1325, 2008. hit rate 0.1% among 190,000. inhibition, % at 6.6 µM. JC-1 efflux;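 active = inhibition above 80%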;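 also: 0% = DMSO and 100% = nicardipine control wells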
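Incubation: cells with compound and JC-1, 10 min at 25 °C, rotating, no wash / Test system: IgMXP3 (ABCG2) plus far-red-tagged CCRF-Adr (ABCB1) cells / Compound dosing: one concentration, 6.6 µM final / Also added: JC-1 fluorescent substrate / Evaluation: efflux inhibition in percent versus controls / Detection: flow cytometry, 530 nm JC-1 signal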
RGS7-Gao reg – RGS7-Galphao binding modulators, primary screen, biochemical, multiplexed bead flow cytometry. Guanine nucleotide-binding protein G(o) subunit alpha (Homo sapiens), P09471. actives lie on both sides. binding response (% of control), % at 10 µM. hit rate 0.35% among 220,000; in the data active = binding response below about 49% or above about 150%; inconclusive = no clear call, values can overlap the other calls; inactive = in between;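 also: fluorescent Galphao held in activated GDP-AlF4 state binding bead-coupled RGS7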
Target sequence (P09471 whole entry, looked up): as above
RGS8-Gao – RGS8-Galphao binding modulators, primary screen, biochemical, multiplexed bead flow cytometry; AID 1423, 2008; response (percent of control binding), % at 10 µM; hit rate 0.34% among 220,000; actives lie on both sides; in the data active = response below about 60% or above about 140%; inactive = in between;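 also: Galphao activated as the GDP aluminium fluoride complex binding bead-coupled RGS8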
RGS4-Gao reg – modulators of RGS4 binding to Galphao, primary screen, biochemical, multiplexed bead flow cytometry; actives lie on both sides; binding response (% of control), % at 10 µM; hit rate 0.33% among 220,000; AID 1415, 2008; in the data active = binding response below about 49% or above about 150%; inactive = in between;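 also: fluorescent Galphao activated with aluminum fluoride binding bead-coupled RGS4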
RGS-Gao – modulators of RGS–Galpha-o binding, primary screen, biochemical, multiplexed beads, flow cytometry, RGS4/7/8/16/19 | RGS4–Galpha-o binding response, % at 10 µM | AID 1504, 2009 | multiplexed bead flow cytometry | shares compounds with RGS16-Gao HTS | hit rate 99% among 1,600;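 also: fluorescently labeled Galpha-o bound to GDP with aluminium fluoride binding biotinylated RGS beads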
Avidin counter – disruption of biotin probe capture by avidin, counter-screen for RGS protein interaction modulators, biochemical, flow cytometry, bead-based; inhibition, % at 10 µM; 1,700 tested, under 10 active; streptavidin beads, fluorescein-biotin binding; AID 1783, 2009; shares compounds with RGS16-Gao HTS;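 active = inhibition above 50%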;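 also: median green fluorescence of gated singlet beads compared with DMSO control wells; 0% = DMSO wells and 100% = complete loss of bead fluorescence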
RGS8-Gao confirm – RGS8-Galphao binding modulators, confirmation, biochemical, multiplexed bead flow cytometry, single concentration | shares compounds with RGS16-Gao HTS | binding response (% of control), % at 10 µM | bead-based flow cytometry RGS8-Galphao binding, fluorescence; actives lie on both sides | hit rate 3% among 1,700; in the data active = binding response below about 72% or above about 130%; inactive = in between;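 also: Galphao activated as GDP AlF4 complex before binding bead RGS8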
RGS7-Gao confirm – RGS7-Galphao binding modulators, confirmation, biochemical, multiplexed bead flow cytometry, single concentration; bead-based flow cytometry RGS7-Galphao binding; actives lie on both sides; AID 1837, 2009; response (percent of control binding), % at 10 µM; shares compounds with RGS16-Gao HTS; hit rate 7.8% among 1,700; in the data active = response below about 75% or above about 130%; inactive = in between;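 also: fluorescent Galphao activated with GDP and aluminum fluoride binding bead-coupled RGS7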
RGS16-Gao single – modulators of RGS16-Galphao protein binding, confirmation, biochemical, single concentration, multiplexed bead flow cytometry | hit rate 4% among 1,700 | bead-based flow cytometry; actives lie on both sides | response (% of control binding), % at 10 µM | shares compounds with RGS16-Gao HTS; in the data active = response below about 74% or above about 130%; inactive = in between;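 also: Galphao activated as the GDP aluminium fluoride complex binding bead-coupled RGS16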
RGS4-Gao single – modulators of RGS4-Galphao protein binding, confirmation, biochemical, single concentration, multiplexed bead flow cytometry | actives lie on both sides | binding response (% of control), % at 10 µM | hit rate 4% among 1,700 | AID 1840, 2009 | shares compounds with RGS16-Gao HTS; in the data active = binding response below about 74% or above about 130%; inactive = in between
RGS19-Gao conf – regulators of RGS19-Galphao binding, confirmation, biochemical, single point, multiplexed bead flow cytometry; hit rate 5% among 1,700; bead-based flow cytometry RGS19-Galphao binding; actives lie on both sides; response (percent of control binding), % at 10 µM; AID 1841, 2009; shares compounds with RGS16-Gao HTS; in the data active = response below about 50% or above about 160%; inactive = in between;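 also: 100% = no compound control and 0% = blank background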
An asterisk follows results filed as active; ? = inconclusive; nt = no result given; [ ] = another dose, or the depositor's remark. Rows were chosen to be rich in hits. Some 0.9% of all compounds tested hit in one or more screens of this group. Unless noted, no rule for the calls is given here.

SMILES	RGS16-Gao HTS	ABCB1 inh	ABCG2 block	RGS7-Gao reg	RGS8-Gao	RGS4-Gao reg	Avidin counter	RGS8-Gao confirm	RGS7-Gao confirm	RGS16-Gao single	RGS4-Gao single	RGS19-Gao conf	others
N#CC1=C(N)N(c2ncn[nH]2)C2=C(C(=O)CCC2)C1c1ccc(F)cc1 (configuration not stated)	68.7	0.1	-1.4	102.3	90.2	100.4	nt	nt	nt	nt	nt	nt
CC(OC(=O)c1ccc(S(=O)(=O)NCc2ccco2)cc1)C(=O)Nc1ncc(Cl)cc1Cl (configuration not stated)	103.2	0.3	0.2	97.4	100.2	97.7	nt	nt	nt	nt	nt	nt
Cc1ccccc1N=C(NOCc1ccc(Cl)cc1Cl)c1nonc1N	nt	0.2	6.5	nt	nt	nt	2.2	96.2	95.0	93.9	96.3	103.1
Nc1nc(-c2ccccc2)[nH]c(=O)c1N	240.6	-0.3	-0.8	113.8	137.6	116.5	0.6	100.4	98.4	99.4	98.8	87.0
O=C(NCc1cccnc1)C(=O)NCC1OCCN1S(=O)(=O)c1ccccc1 (configuration not stated)	98.3	0.5	0.8	102.1	103.0	100.3	nt	nt	nt	nt	nt	nt
CCCCC(=O)N(Cc1ccc(-c2ccccc2-c2nn[nH]n2)cc1)[C@H](C(=O)O)C(C)C	103.4	nt	1.3	103.5	103.0	103.6	nt	nt	nt	nt	nt	nt
Cc1cccc(N=Cc2[nH]c3ccc(Br)c(Cl)c3c2O)c1	138.8	-0.2	-2.4	153.4*[activator]	103.8	141.8	nt	nt	nt	nt	nt	nt	RGS-Gao=141.8*
CCOC(=O)N1CCN(Cc2nc(N)nc(Nc3ccc(C)cc3C)n2)CC1	108.7	1.1	8.4	107.1	105.3	103.2	nt	nt	nt	nt	nt	nt
COc1ccc(N2CCN(c3nc4ccccc4n3CC(=O)c3ccccc3)CC2)cc1	103.3	1.9	1.3	165.4*[activator]	98.5	107.8	0.4	105.0	103.5	107.5	103.5	108.9	RGS-Gao=107.8*
CCOc1ccc(S(=O)(=O)N/N=C(\C)C2CCCCC2)cc1	14.3*	0.4	-8.0	98.3	76.1	101.2	1.5	99.3	99.8	100.1	100.8	113.9	RGS-Gao=101.2*
CCOC(=O)/C(C#N)=N/Nc1ccccc1OC	19.8*	0.7	16.1	88.0	65.3	88.1	-0.7	102.2	94.9	101.1	98.4	91.8	RGS-Gao=88.1*
CSC1=NC(=O)/C(=C\c2cccc3ccccc23)S1	112.6	-0.3	-0.1	222.7*[activator]	96.6	124.4	-0.7	100.6	97.5	98.6	97.2	94.7	RGS-Gao=124.4*
O=C(/C=C/c1ccc2c(c1)OCO2)Nc1nc(-c2ccc(F)cc2)cs1	183.5*[activator]	-0.6	-3.0	101.8	118.5	82.0	1.2	102.4	104.0	100.6	98.3	88.5	RGS-Gao=82.0*
COCCn1nnnc1C(C(C)C)N1CCC(Cc2ccccc2)CC1 (configuration not stated)	151.2	0.7	3.9	101.8	86.9	154.8*[activator]	-1.2	104.2	103.7	103.6	101.0	92.2
Cc1ccc(C(C[N+](=O)[O-])c2c(-c3ccccc3O)[nH][nH]c2=O)cc1 (configuration not stated)	68.0	-0.3	-0.4	96.6	88.5	96.9	nt	nt	nt	nt	nt	nt
CC(C)CNC(=O)NC(=O)COC(=O)c1ccccc1Sc1ccc(C(F)(F)F)cc1[N+](=O)[O-]	94.6	7.3	41.6	105.1	98.4	103.5	nt	nt	nt	nt	nt	nt
CCOC(=O)N1CCN(C(=O)CSCc2ccc(Br)cc2)CC1	104.6	0.6	1.1	98.2	102.3	99.3	nt	nt	nt	nt	nt	nt
Fc1cc(F)cc(NC(=S)Nc2ccccc2N2CCOCC2)c1	96.8	0.7	2.8	99.7	98.6	103.3	nt	nt	nt	nt	nt	nt
COC(CNC(=O)CNC(=S)N(Cc1ccccc1)Cc1cccnc1)OC	101.8	0.2	1.5	94.1	95.0	94.7	nt	nt	nt	nt	nt	nt
C/C(=N/NC(=O)c1ccoc1C)c1cccc(NC(=O)C2CC2)c1	45.6	0.3	21.6	100.5	86.1	98.7	nt	nt	nt	nt	nt	nt
CCC(=O)N(Cc1cc(=O)[nH]c2ccccc12)c1ccc(C)cc1	94.6	nt	nt	?	95.2	95.6	nt	nt	nt	nt	nt	nt
COc1ccc(CNC(=O)CSCc2cccc(Cl)c2)cc1	100.8	0.9	10.1	97.2	99.9	101.2	nt	nt	nt	nt	nt	nt
CC(=O)Nc1ccc(Cc2nc3c([nH]2)c(=O)n(C)c(=O)n3C)cc1	1.1*	nt	nt	?	20.4*	-0.7*	0.9	99.0	99.2	101.4	98.5	103.4
COC(=O)c1oc2ccccc2c1NC(=O)/C=C/C(=O)O	99.3	-0.1	-0.2	92.2	101.3	100.9	nt	nt	nt	nt	nt	nt
Cc1ccc(S(=O)(=O)N2CCN(C(=O)c3cccc(F)c3)CC2)cc1	107.2	1.4	4.8	264.3*[activator]	93.6	124.9	0.7	98.4	91.7	93.1	94.3	92.6	RGS-Gao=124.9*
O=C(NC1CCN(C(=O)C2CCCCC2)CC1)c1ccccc1	100.4	nt	nt	?	97.3	97.1	nt	nt	nt	nt	nt	nt
